We go through 2 molecules from ChEMBL document CHEMBL3868601, “Functional 1,3a,6a-triazapentalene scaffold: Design of fluorescent probes for kinesin spindle protein (KSP)” (Bioorg Med Chem Lett, 2016).

Data set [1] has as its target T1, Kinesin-like protein KIF11 (Homo sapiens, UniProt P52732).
T1 sequence (P52732 whole entry): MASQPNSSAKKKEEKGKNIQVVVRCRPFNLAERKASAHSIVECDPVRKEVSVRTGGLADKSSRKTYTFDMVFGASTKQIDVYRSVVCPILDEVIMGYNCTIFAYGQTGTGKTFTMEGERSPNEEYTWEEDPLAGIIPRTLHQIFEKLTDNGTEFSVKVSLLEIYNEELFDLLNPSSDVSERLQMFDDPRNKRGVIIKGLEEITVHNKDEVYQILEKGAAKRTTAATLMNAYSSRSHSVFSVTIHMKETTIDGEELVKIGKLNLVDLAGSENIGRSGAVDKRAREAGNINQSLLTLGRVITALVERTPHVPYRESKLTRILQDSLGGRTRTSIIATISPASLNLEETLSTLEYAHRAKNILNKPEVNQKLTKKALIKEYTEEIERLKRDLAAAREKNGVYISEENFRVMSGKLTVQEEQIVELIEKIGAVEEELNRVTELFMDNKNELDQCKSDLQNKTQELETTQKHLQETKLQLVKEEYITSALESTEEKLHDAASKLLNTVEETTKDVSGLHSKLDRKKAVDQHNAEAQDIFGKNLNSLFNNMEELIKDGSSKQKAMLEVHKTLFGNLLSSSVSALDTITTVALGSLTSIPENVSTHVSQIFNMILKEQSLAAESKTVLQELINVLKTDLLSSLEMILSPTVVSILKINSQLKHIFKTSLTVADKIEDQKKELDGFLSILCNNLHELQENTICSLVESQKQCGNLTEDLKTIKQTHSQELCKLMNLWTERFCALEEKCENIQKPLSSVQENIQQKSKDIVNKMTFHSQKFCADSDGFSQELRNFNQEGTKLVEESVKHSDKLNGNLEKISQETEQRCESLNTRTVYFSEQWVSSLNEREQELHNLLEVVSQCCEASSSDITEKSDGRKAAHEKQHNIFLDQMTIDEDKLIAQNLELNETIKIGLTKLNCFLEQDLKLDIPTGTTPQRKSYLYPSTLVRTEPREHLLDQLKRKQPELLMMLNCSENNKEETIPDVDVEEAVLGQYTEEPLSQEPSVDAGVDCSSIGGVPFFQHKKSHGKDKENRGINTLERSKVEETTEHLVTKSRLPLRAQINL
The data set is described as follows: Inhibition of microtubule-stimulated kinesin spindle protein motor domain (unknown origin) ATPase activity preincubated for 20 mins followed by ATP addition measured after 15 mins by kinase-glo based luciferase reporter gene assay. The procedure, abridged:
(§1)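 Inhibition of microtubule-activated KSP ATPase activity was measured in vitro. IC50 values come from three independent experiments. Percent inhibition was also measured at 20 µM.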

Data set [2] is described as follows: Growth inhibition of human HeLa cells after 72 hrs by MTS assay. The format is functional. The procedure, abridged:
(§2)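 Proliferation of HeLa and A549 cells was measured by MTS assay. GI50 values, or percent growth inhibition at a single concentration (30 µM), come from at least three independent experiments.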
(Formazan colour is commonly taken as a measure of viable cells.)

A short description of data set [3]: Growth inhibition of human A549 cells after 72 hrs by MTS assay. The class given is functional. The following applies: A549, 72 h. The method, boiled down:
as §2

Data set [4] in a line: Solubility of the compound in DMEM medium at >50 uM by microscopic analysis. The format is physicochemical. The procedure, abridged: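 During the 4 h mitotic assay in synchronized HeLa cells, the culture medium was inspected by microscopy for deposits of insoluble compound across the tested concentrations.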
Data set [5] has as its target T2, Kinesin-like protein KIF11 (Homo sapiens) (UniProt P52732).
T2 sequence (whole entry): T1 sequence (P52732 whole entry)
The data set is described as follows: Inhibition of hmAG1-fused kinesin spindle protein (unknown origin) ATPase activity expressed in human HeLa cells assessed as accumulation of mitotic cells after 4 hrs by DAPI staining based fluorescence microscopy. The class given is cell-based. The method, boiled down: (§3)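 Synchronized HeLa cells were given compound as they entered M phase and cultured 4 h at 37 °C. Cells were fixed and immunostained for α-tubulin and KSP, with DAPI for chromosomes. The relative mitotic index was averaged over two independent experiments. Mitotic phenotypes, such as prometaphase with monopolar spindles, were scored as a percentage of mitotic cells.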

In data set [6] the target is T2, Kinesin-like protein KIF11 (Homo sapiens). In words: Inhibition of hmAG1-fused kinesin spindle protein (unknown origin) ATPase activity expressed in human HeLa cells assessed as prometaphase with monopolar spindles at 40 uM after 4 hrs by DAPI staining based fluorescence microscopy relative to control. The class given is cell-based. The method, boiled down: as §3

The nature of data set [7]: Drug uptake in cytoplasm of human HeLa cells expressing hmAG1-conjugated alpha-tubulin at 20 uM after 20 mins by fluorescence microscopic analysis. The format is ADME, cell-based. The method, boiled down: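 Live HeLa cells expressing hmAG1-conjugated α-tubulin (cytoplasm marker) or histone H2B (nucleus marker) were incubated with 20 µM probe for 20 min at 37 °C. Probe localization was imaged by live-cell fluorescence microscopy.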

A short description of data set [8]: Drug uptake in monoastral mitotic human HeLa cells expressing N-terminal hmAG1-tagged recombinant fluorescent KSP at 40 uM after 20 mins by fluorescence microscopic analysis. The class given is ADME, cell-based. The procedure, abridged:
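HeLa cells stably expressing KSP fused at its N-terminus to hmAG1 were treated in mitosis with 40 µM probe for 20 min at 37 °C. Live-cell fluorescence microscopy compared probe signal with the fluorescent KSP signal in monoastral mitotic cells.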

For data set [9], the target named is T2, Kinesin-like protein KIF11 (Homo sapiens). The data set is described as follows: Inhibition of hmAG1-fused kinesin spindle protein (unknown origin) ATPase activity expressed in human HeLa cells assessed as irregular accumulation of KSP in central region of mitotic cells at 40 uM after 4 hrs by DAPI staining based fluorescence microscopy. The class given is cell-based.

Data set [10] is described as follows: Drug uptake in human HeLa cells at G2 phase expressing N-terminal hmAG1-tagged recombinant fluorescent KSP at 20 uM after 20 mins by fluorescence microscopic analysis.
Data set [11] in a line: Drug uptake in human HeLa cells at early mitotic phase expressing N-terminal hmAG1-tagged recombinant fluorescent KSP at 20 uM after 20 mins by fluorescence microscopic analysis.
Data set [12] addresses T2, Kinesin-like protein KIF11 (Homo sapiens). In words: Inhibition of microtubule-stimulated kinesin spindle protein motor domain (unknown origin) ATPase activity at 20 uM preincubated for 20 mins followed by ATP addition measured after 15 mins by kinase-glo based luciferase reporter gene assay. The method, boiled down:
as §1
In general terms: In Kinase-Glo more light means more ATP remaining.

The nature of data set [13]: Growth inhibition of human A549 cells at 30 uM after 72 hrs by MTS assay. The class given is functional. The following applies: A549, 72 h, read-out: GI. The method, boiled down: as §2

Structures are written as SMILES. Active and inactive are the calls of the source. No cut-off for these calls is given here.

What is called IC50 is the concentration needed to halve the response being measured. The low end stands for greater potency in that assay, the high end for weaker potency in that assay. Broadly, the GI50 is the concentration that inhibits growth by half. High values mean lower sensitivity of the cells, low ones greater sensitivity of the cells. In general, inhibition refers to the relative decrease from the control value, in per cent. Turning to `FC(F)(F)c1ccc(-c2ccc(-c3cn4ccc[n+]4[n-]3)cc2)cc1`, in data set [1], the half-maximal inhibitory concentration (IC50) is 6.8 µM. For the same molecule, the concentration for 50% growth inhibition (GI50) was 19 µM in data set [2] and 22 µM in data set [3]. The solubility result in [4] is reported as “Insoluble”. The inhibition entry was “Dose-dependent effect” in data set [5] and 63% in [6]. In addition, the Drug uptake entry in [7], in data set [8], in [10] and in data set [11] was “Active” each time. In addition, in [9], the inhibition entry is “Active”.
On to `FC(F)(F)c1ccc(-c2cn3ccc[n+]3[n-]2)cc1`, for which the half-inhibitory concentration (IC50) in data set [1] is > 20 µM. The same molecule yielded an inhibition in data set [12] of 34%. Moreover, the GI50 was 25 µM in data set [2] and > 30 µM in [3]. The inhibition of growth at 30 µM in data set [13] turned out to be 6%.
